RAD52 inh = RAD52 (human) annealing inhibition; inhibition, % at 18.7 µM; P43351; actives 0.46% (n = 360,000); recombinant RAD52 DNA annealing, FRET fluorescence;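 active = every replicate showing at least 50% inhibition; inconclusive = mean inhibition at least 50% but not in every replicate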
Target sequence (P43351 whole entry, looked up): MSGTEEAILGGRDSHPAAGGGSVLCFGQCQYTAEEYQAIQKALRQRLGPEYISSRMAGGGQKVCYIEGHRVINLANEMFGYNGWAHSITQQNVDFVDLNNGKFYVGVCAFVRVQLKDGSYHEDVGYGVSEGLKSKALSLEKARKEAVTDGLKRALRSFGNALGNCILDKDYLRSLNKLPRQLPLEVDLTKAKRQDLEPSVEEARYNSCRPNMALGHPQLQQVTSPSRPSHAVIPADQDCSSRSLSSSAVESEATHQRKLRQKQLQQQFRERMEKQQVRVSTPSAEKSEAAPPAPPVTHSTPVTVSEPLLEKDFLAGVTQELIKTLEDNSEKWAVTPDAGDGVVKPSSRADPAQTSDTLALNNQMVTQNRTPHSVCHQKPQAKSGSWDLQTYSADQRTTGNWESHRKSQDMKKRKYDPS
AF4-AF9 inh = MLL-AF4/AF9 protein interaction inhibition | P42568 | AlphaScreen, biotin-AF4 peptide binding to FLAG-AF9 | inhibition, % at 10 µM | actives 0.47% (n = 350,000) | AID 651704;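 active = every replicate reaching a set inhibition limit, whatever the replicate mean, cut at about 25% in these data; inconclusive = mean inhibition reaches that limit but some replicates miss it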
E-sel inducer = induces E-selectin expression in human endothelial cells; activation, % at 7.58 µM; AID 686992; P16581; HUVEC E-selectin immunofluorescence imaging; normalized: neutral wells 0, TNF-alpha wells 100; actives 0.37% (n = 260,000);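 active = mean E-selectin-positive cell signal at least 10% of the positive control, reached in at least 60% of replicates, without over 20% cell loss; inconclusive = no rule given, readout overlaps actives, possibly toxicity-flagged; inactive = the rest, including those meeting only one limit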
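System: HUVEC, human umbilical vein endothelial cells; quantity: 3,000 cells/well; buffer or medium: EGM-2 medium, gelatin-coated wells; dosing: single-point compound dose; detection: immunofluorescence imaging; evaluation: % PE-positive cells; benchmarks: TNF-alpha, DMSO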
RAD54 inh = inhibitors of human RAD54 branch migration; Q92698; RAD54 Holliday junction branch migration, FAM/BHQ fluorescence; inhibition, % at 10.4 µM; actives 0.14% (n = 360,000); AID 602329;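 active = mean normalized replicate activity at least 40 and at least half of replicates scoring 40 or more; inconclusive = only one of the two criteria met; inactive = mean below 40 and under half of replicates reaching 40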;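 note: inhibitors cause a drop in the FAM fluorescence signal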
rRNA inh HTS = inhibits bacterial ribosomal RNA function over humanized ribosomes; E. coli WT GFP vs humanized-ribosome RFP mutants, fluorescence, 24 h; active compounds read low; DMSO median 0, no signal -100; GFP signal change (wild-type ribosome), % (test concentration not listed); actives 1.6% (n = 350,000); AID 720706;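 active = significant combined selectivity score with lowered wild-type GFP, culture density cut under 30%, mutant RFP and density less affected; inactive = any of these conditions unmet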
INS-1E GSIS act = GLuc luminescence reporter in INS-1E cells, primary screen for activators of glucose-dependent secretion of insulin; INS-1E GLuc reporter insulin secretion, 2-3 h; activation, % at 16.6 µM; actives 0.61% (n = 370,000); AID 743287;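 active = lowest replicate activation of at least 40%, so every replicate reaches that level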
HepG2 tox = kills or reduces viability of HepG2 cells | shares compounds with rRNA inh HTS | ATP luminescence, 72 h | activity change, negative = cytotoxicity, unspecified at 26 µM | 30 tested, under 10 active;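 active = compounds whose fitted half-maximal signal-loss concentration is at most twice their highest valid dose; inconclusive = flat curve with 30 to 70% signal loss, or poor fit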
AID977621 = growth inhibition of wild-type GFP E. coli, dose response, H69 mutant RFP, cherry-pick. shares compounds with rRNA inh HTS. 1,900 tested, under 10 active. E. coli wild-type GFP strain growth, fluorescence, 24 h. activity change, negative = inhibition at 50 µM. AID 977621;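 active = Wild-type ribosome reporter drop at least double the humanized mutant ribosome reporter drop, growth loss under a set limit; inconclusive = no clear call, values can overlap the other calls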;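 note: wild-type GFP and H69 mutant RFP strains grown together 50/50 in each well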
AID977628 = growth of wild-type and h24-humanized E. coli strains – h24 mutant RFP vs wild-type GFP, cherry-pick, dose response. shares compounds with rRNA inh HTS. E. coli WT GFP strain growth, fluorescence, 24 h. activity change, negative = inhibition at 50 µM. 1,900 tested, under 10 active. AID 977628;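 active = compound lowering the normal-ribosome reporter at least twice as much as the humanized-ribosome reporter, growth loss under a set limit; inconclusive = no clear call, values can overlap the other calls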;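 note: wild-type GFP and h24 humanized RFP strains co-cultured 1 to 1 per well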
Of the large screens only hits and unclear results are named; the others gave an inactive call (follow-up assays come after a bar, where shown). Compounds with a hit are over-represented: about 2.6% of the library has one in this group of screens.

CC(C)Cn1c(=O)c(C(=O)Nc2cnccn2)c(O)c2ccccc21	none (no result: RAD52 inh, AF4-AF9 inh, E-sel inducer, rRNA inh HTS, INS-1E GSIS act)
CCOCCCNC(=S)NCCNc1nc2c(C)cccc2cc1C#N	none (no result: RAD52 inh, AF4-AF9 inh, E-sel inducer, rRNA inh HTS, INS-1E GSIS act)
O=C1c2ccccc2-c2c1cccc2C(=O)N(CCO)CCO	none (no result: RAD52 inh, AF4-AF9 inh, E-sel inducer, rRNA inh HTS)
COc1cccc(CNC(=O)CCSCc2ccccc2F)c1	rRNA inh HTS -29 (no result: RAD54 inh) | AID977621 inactive
Cc1cc(NC(=O)CCN2C(=O)C3C4C=CC(C4)C3C2=O)ccc1Br (stereo unspecified)	rRNA inh HTS -21 | AID977621 inactive | AID977628 inactive
O=C(Nc1ccc(Oc2cccc(C(F)(F)F)c2)nc1)c1ccccc1	none
COc1ccc2c3c([nH]c2c1)[C@@H](CO)N(C(=O)NC(C)C)CC31CN(C(=O)NC2CCCC2)C1	none (no result: RAD52 inh, AF4-AF9 inh, E-sel inducer, RAD54 inh)
CC(=O)Nc1cccc(NC(=O)c2c(-c3c(Cl)cccc3Cl)noc2C)c1	rRNA inh HTS -17 (no result: E-sel inducer) | AID977621 inactive | AID977628 inactive
COc1cccc(C(=O)C2CCCN(C/C=C/c3ccccc3OC)C2)c1 (stereo unspecified)	rRNA inh HTS -29 (no result: E-sel inducer) | AID977621 inconclusive | AID977628 inconclusive
CC(C)NC(=O)Nc1ccc2c(c1)C(=O)N([C@H](C)CO)C[C@@H](C)[C@H](CN(C)C(=O)CCC(F)(F)F)OCCCC[C@@H](C)O2	none
Cc1ccc2nc(SCC(=O)c3ccc4c(c3)NC(=O)CO4)[nH]c2c1	rRNA inh HTS -21 (no result: RAD54 inh) | AID977621 inactive | AID977628 inconclusive
CC(=O)N1[C@@H]2c3ccc(C4=CCCC4)c(=O)n3C[C@@H]2[C@@H](CO)[C@@H]1C(=O)N1CCCCC1	none
COc1ccc(OC(C)C(=O)Nc2cccc(F)c2)cc1 (stereo unspecified)	rRNA inh HTS -22.8 (no result: E-sel inducer, RAD54 inh) | AID977621 inactive | AID977628 inconclusive
CN(C)C(=O)c1ccc(-c2ccc([C@@H]3[C@@H](CO)N4CCCCN(C(=O)C5CCCC5)C[C@@H]34)cc2)cc1	none (no result: E-sel inducer, rRNA inh HTS, INS-1E GSIS act)
Cc1ccc(-c2nnc(N3CCN(C(=O)c4cccs4)CC3)c3ccccc23)cc1	none (no result: E-sel inducer, RAD54 inh)
COc1cccc(CNC(=O)CCC2CCCN(C(=O)c3cc4ccccc4o3)C2)c1 (stereo unspecified)	rRNA inh HTS -32 | AID977621 inactive
COc1ccc2c3c(n(C)c2c1)[C@@H](CO)NCC31CCN(Cc2ccc(Cl)cc2)CC1	none (no result: RAD52 inh, AF4-AF9 inh, E-sel inducer, RAD54 inh)
CSc1ccccc1NC(=O)c1ccccc1N(Cc1ccccc1)S(C)(=O)=O	rRNA inh HTS -24.1 (no result: E-sel inducer) | AID977621 inactive
NC(=NCCc1c[nH]c2ccccc12)NS(=O)(=O)c1ccc2ccccc2c1	none (no result: RAD52 inh, AF4-AF9 inh, E-sel inducer, RAD54 inh, rRNA inh HTS)
CC(C)OC(=O)C[N+](C)(C)CCN1C(=O)C2C(c3ccccc3)C=CC(c3ccccc3)C2C1=O (stereo unspecified)	rRNA inh HTS -34.5 (no result: E-sel inducer, RAD54 inh) | AID977621 inactive | AID977628 inactive
O=C(CSc1nncn1-c1ccccc1)Nc1ccccc1	none (no result: E-sel inducer)
O=C(O)c1cc([N+](=O)[O-])ccc1NCc1ccccc1	rRNA inh HTS -25 (no result: RAD54 inh) | HepG2 tox inactive
Cc1nc2ccccn2c1C(=O)Nc1ccc(Cl)cc1	rRNA inh HTS -18.0 (no result: RAD54 inh) | AID977621 inactive | AID977628 inactive
O=C(Nc1ccccc1F)N1C[C@H]2[C@@H](c3ccccc31)[C@@H](CO)N2C(=O)C1CCCCC1	none
CC(=O)N(C)C[C@@H]1Oc2ncc(C#CC3(O)CCCC3)cc2C(=O)N([C@H](C)CO)C[C@@H]1C	none
C[C@@H]1CN([C@H](C)CO)S(=O)(=O)c2ccc(/C=C/c3ccccc3)cc2O[C@H]1CN(C)Cc1cncnc1	none
COC(=O)c1sccc1NC(=O)Cc1ccc(OC)cc1	rRNA inh HTS -27 (no result: RAD54 inh) | AID977621 inactive
C=CCN(CC(O)c1cccc([N+](=O)[O-])c1)C(C)CCc1ccccc1 (stereo unspecified)	rRNA inh HTS -21 (no result: RAD54 inh) | AID977621 inconclusive

Screening data from PubChem BioAssay.
